Data from ChEMBL document CHEMBL5058577, “EUbOPEN Chemogenomics Library 2 (Multiplex)” (2022).

Test system: HEK-293T
Assay: Multiplex assay against HEK293T
Assay type: toxicity, cell-based
Settings: human
Summary of the method: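 Values for tubulin, mitochondrial-mass and membrane-permeability phenotypes are per cents of cells with healthy nuclei. These cells were identified by CellPathfinder machine-learning gating of live cells that had been stained at seeding with Hoechst33342, BioTracker Green Microtubule Cytoskeleton Dye, MitoTracker Red and Annexin V Alexa Fluor 680 and imaged on a CQ1 microscope at 37°C and 5% CO2 after compound addition. The gating first set Hoechst high-intensity objects apart from normal cells, then split normal cells into healthy, pyknosed or fragmented nuclei, and pyknosed cells into mitotic or apoptotic.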

[1] = 12 h, 1 µM, compound concentration 1 uM, replicate 1
[2] = 12 h, 1 µM, compound concentration 1 uM, replicate 2
[3] = 12 h, 10 µM, compound concentration 10 uM, replicate 1
[4] = 12 h, 10 µM, compound concentration 10 uM, replicate 2
[5] = 24 h, 1 µM, compound concentration 1 uM, replicate 1
[6] = 24 h, 1 µM, compound concentration 1 uM, replicate 2
[7] = 24 h, 10 µM, compound concentration 10 uM, replicate 1
[8] = 24 h, 10 µM, compound concentration 10 uM, replicate 2
[9] = 48 h, 1 µM, compound concentration 1 uM, replicate 1
[10] = 48 h, 1 µM, compound concentration 1 uM, replicate 2
[11] = 48 h, 10 µM, compound concentration 10 uM, replicate 1
[12] = 48 h, 10 µM, compound concentration 10 uM, replicate 2

For `Cc1cccc(NC(=O)CN2CCC(c3ccccn3)CC2)c1.Cl.Cl`, the “Population Apoptotic (%)” value [1] was 34%, the “Population Fragmented Nuclei (%)” value [1] was 7% and the “Population Healthy Nuclei (%)” value [1] was 76%. The “Population Hoechst High Intensity Objects (%)” value [1] was 5%, the “Population Membrane Permeable-Phenotype (%)” value [1] was 0% and the “Population Mitochondria Different-Phenotype (%)” value [1] was 54%. For the same compound, the “Population Mitotic Cells (%)” value [1] was 65%, the “Population Normal (%)” value [1] was 94% and the “Population Pyknosed Nuclei (%)” value [1] was 15%. For the same compound, the “Population Tubulin-Different-Phenotype (%)” value [1] was 33%, the “Total Cell Count” value [1] was 348 and the “Population Apoptotic (%)” value [2] was 46%. For the same compound, the “Population Fragmented Nuclei (%)” value [2] was 5%, the “Population Healthy Nuclei (%)” value [2] was 82% and the “Population Hoechst High Intensity Objects (%)” value [2] was 3%. The “Population Mitotic Cells (%)” value [2] was 53%, the “Population Normal (%)” value [2] was 96% and the “Population Pyknosed Nuclei (%)” value [2] was 11%. The “Population Tubulin-Different-Phenotype (%)” value [2] was 22%, the “Total Cell Count” value [2] was 277 and the “Population Apoptotic (%)” value [3] was 61%. For the same compound, the “Population Fragmented Nuclei (%)” value [3] was 6%, the “Population Healthy Nuclei (%)” value [3] was 71% and the “Population Hoechst High Intensity Objects (%)” value [3] was 9%. For the same compound, the “Population Membrane Permeable-Phenotype (%)” value [3] was 0%, the “Population Mitochondria Different-Phenotype (%)” value [3] was 63% and the “Population Mitotic Cells (%)” value [3] was 38%. For the same compound, the “Population Normal (%)” value [3] was 90%, the “Population Pyknosed Nuclei (%)” value [3] was 21% and the “Population Tubulin-Different-Phenotype (%)” value [3] was 50%. The “Total Cell Count” value [3] was 291, the “Population Apoptotic (%)” value [4] was 43% and the “Population Fragmented Nuclei (%)” value [4] was 10%. For the same compound, the “Population Healthy Nuclei (%)” value [4] was 70%, the “Population Hoechst High Intensity Objects (%)” value [4] was 14% and the “Population Mitochondria Different-Phenotype (%)” value [4] was 79%. The “Population Mitotic Cells (%)” value [4] was 56%, the “Population Normal (%)” value [4] was 85% and the “Population Pyknosed Nuclei (%)” value [4] was 18%. The “Population Tubulin-Different-Phenotype (%)” value [4] was 35%, the “Total Cell Count” value [4] was 273 and the “Population Apoptotic (%)” value [5] was 32%. The “Population Fragmented Nuclei (%)” value [5] was 8%, the “Population Healthy Nuclei (%)” value [5] was 81% and the “Population Hoechst High Intensity Objects (%)” value [5] was 3%. For the same compound, the “Population Membrane Permeable-Phenotype (%)” value [5] was 0%, the “Population Mitochondria Different-Phenotype (%)” value [5] was 30% and the “Population Mitotic Cells (%)” value [5] was 67%. For the same compound, the “Population Normal (%)” value [5] was 96%, the “Population Pyknosed Nuclei (%)” value [5] was 9% and the “Population Tubulin-Different-Phenotype (%)” value [5] was 22%. The “Total Cell Count” value [5] was 451, the “Population Apoptotic (%)” value [6] was 45% and the “Population Fragmented Nuclei (%)” value [6] was 10%. For the same compound, the “Population Healthy Nuclei (%)” value [6] was 79%, the “Population Hoechst High Intensity Objects (%)” value [6] was 4% and the “Population Mitochondria Different-Phenotype (%)” value [6] was 44%. The “Population Mitotic Cells (%)” value [6] was 54%, the “Population Normal (%)” value [6] was 95% and the “Population Pyknosed Nuclei (%)” value [6] was 10%. For the same compound, the “Population Tubulin-Different-Phenotype (%)” value [6] was 18%, the “Total Cell Count” value [6] was 339 and the “Population Apoptotic (%)” value [7] was 59%. The “Population Fragmented Nuclei (%)” value [7] was 8%, the “Population Healthy Nuclei (%)” value [7] was 74% and the “Population Hoechst High Intensity Objects (%)” value [7] was 7%. The “Population Membrane Permeable-Phenotype (%)” value [7] was 0%, the “Population Mitochondria Different-Phenotype (%)” value [7] was 60% and the “Population Mitotic Cells (%)” value [7] was 40%. The “Population Normal (%)” value [7] was 92%, the “Population Pyknosed Nuclei (%)” value [7] was 17% and the “Population Tubulin-Different-Phenotype (%)” value [7] was 38%. For the same compound, the “Total Cell Count” value [7] was 350, the “Population Apoptotic (%)” value [8] was 50% and the “Population Fragmented Nuclei (%)” value [8] was 11%. The “Population Healthy Nuclei (%)” value [8] was 75%, the “Population Mitochondria Different-Phenotype (%)” value [8] was 64% and the “Population Mitotic Cells (%)” value [8] was 50%. For the same compound, the “Population Pyknosed Nuclei (%)” value [8] was 13%, the “Population Tubulin-Different-Phenotype (%)” value [8] was 26% and the “Total Cell Count” value [8] was 348. The “Population Apoptotic (%)” value [9] was 30%, the “Population Fragmented Nuclei (%)” value [9] was 13% and the “Population Healthy Nuclei (%)” value [9] was 76%. For the same compound, the “Population Hoechst High Intensity Objects (%)” value [9] was 2%, the “Population Membrane Permeable-Phenotype (%)” value [9] was 0% and the “Population Mitochondria Different-Phenotype (%)” value [9] was 25%. The “Population Mitotic Cells (%)” value [9] was 69%, the “Population Normal (%)” value [9] was 97% and the “Population Pyknosed Nuclei (%)” value [9] was 9%. The “Population Tubulin-Different-Phenotype (%)” value [9] was 21%, the “Total Cell Count” value [9] was 688 and the “Population Apoptotic (%)” value [10] was 46%. The “Population Fragmented Nuclei (%)” value [10] was 8%, the “Population Healthy Nuclei (%)” value [10] was 83% and the “Population Hoechst High Intensity Objects (%)” value [10] was 4%. For the same compound, the “Population Mitochondria Different-Phenotype (%)” value [10] was 24%, the “Population Mitotic Cells (%)” value [10] was 53% and the “Population Normal (%)” value [10] was 95%. The “Population Pyknosed Nuclei (%)” value [10] was 8%, the “Population Tubulin-Different-Phenotype (%)” value [10] was 13% and the “Total Cell Count” value [10] was 524. For the same compound, the “Population Apoptotic (%)” value [11] was 46%, the “Population Fragmented Nuclei (%)” value [11] was 13% and the “Population Healthy Nuclei (%)” value [11] was 75%. The “Population Hoechst High Intensity Objects (%)” value [11] was 4%, the “Population Membrane Permeable-Phenotype (%)” value [11] was 0% and the “Population Mitochondria Different-Phenotype (%)” value [11] was 45%. For the same compound, the “Population Mitotic Cells (%)” value [11] was 53%, the “Population Normal (%)” value [11] was 95% and the “Population Pyknosed Nuclei (%)” value [11] was 10%. The “Population Tubulin-Different-Phenotype (%)” value [11] was 26%, the “Total Cell Count” value [11] was 515 and the “Population Apoptotic (%)” value [12] was 48%. For the same compound, the “Population Fragmented Nuclei (%)” value [12] was 16%, the “Population Healthy Nuclei (%)” value [12] was 76% and the “Population Hoechst High Intensity Objects (%)” value [12] was 2%. For the same compound, the “Population Mitochondria Different-Phenotype (%)” value [12] was 37%, the “Population Mitotic Cells (%)” value [12] was 51% and the “Population Normal (%)” value [12] was 97%. The “Population Pyknosed Nuclei (%)” value [12] was 7%, the “Population Tubulin-Different-Phenotype (%)” value [12] was 20% and the “Total Cell Count” value [12] was 544.
